Laboratory results reported in ChEMBL document CHEMBL4265924, “Inhibitor for FcεRI expression on mast cell from Verbasucum thapsus L” (2018).
Activity calls are given as the source filed them. The rule behind the calls is not given here.

How the values were obtained:
HMC1 [1] = test: Inhibition of FCepsilonRI expression in human HMC1 cells at 30 to 100 uM after 72 hrs by flow cytometric analysis; type: functional, cell-based
How it was run: (§1)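 HMC-1 human mast cells exposed to test sample for 72 h, then harvested and stained with anti-FcεRI α-chain antibody plus FITC-labelled secondary antibody; surface FcεRI read as FITC fluorescence by flow cytometry. Mean ± SD of triplicate experiments.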

HMC1 [2] = test: Inhibition of FCepsilonRI expression in human HMC1 cells at 30 uM after 72 hrs by flow cytometric analysis; type: functional; settings: for inhibition (INH): in the assay text read “30 ug/mL” for “30 uM”; how it was run: as §1
HMC1 [3] = test: Inhibition of FCepsilonRIgamma subunit mRNA expression in human HMC1 cells at 50 to 100 uM after 36 hrs by RT-PCR analysis; type: functional, cell-based
How it was run: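 After 36 h culture of HMC-1 cells with compound, total RNA extracted; mRNA of each FcεRI subunit measured by RT-PCR with ethidium bromide staining of products, normalized to g3pdh and compared with vehicle. Mean ± SD, triplicate experiments.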

HMC1 [4] = test: Inhibition of FCepsilonRIbeta subunit mRNA expression in human HMC1 cells at 50 to 100 uM after 36 hrs by RT-PCR analysis

Compound	inhibition (HMC1 [1])	other results
COc1cc2ccc(=O)oc2c(OC)c1OCC(O)C(C)C (stereo unspecified)	Active	
COc1cc2ccc(=O)oc2c(OC)c1OCC(O)C(C)(C)O (racemic) [listing 1 of 2 here]		inhibition (INH) (HMC1 [2]): 49%
COc1c(OCC(O)C(C)(C)O)c(O)cc2ccc(=O)oc12 (racemic)	inactive	
COc1cc2ccc(=O)oc2c(OC)c1OCC1OC1(C)C (stereo unspecified)	Active	
COc1cc2ccc(=O)oc2c(OC)c1OCC(O)C(C)(C)O (racemic) [listing 2 of 2 here]		inhibition (HMC1 [3]): inactive; inhibition (HMC1 [4]): Active
COc1cc2ccc(=O)oc2c(OC)c1OCC(O)C(C)(C)O (stereo in doubt)		inhibition at 30 µM (HMC1 [2]; Homo sapiens, HMC1, 72 h): 44.3%
COc1cc2ccc(=O)oc2c(OC)c1OCCC(C)C	Active	
COc1cc2ccc(=O)oc2c(OC)c1OCCC(C)(C)O	Active	
COc1cc2ccc(=O)oc2c(OC)c1OCC(O)C(C)(C)O (single isomer, unassigned; enantiomer 1)		inhibition (INH) (HMC1 [2]): 45.1%
COc1cc2ccc(=O)oc2c(O)c1OCC(O)C(C)(C)O (stereo unspecified)	inactive	
